{"source": "ChEMBL document CHEMBL4014327", "about": "(J Med Chem, 2017)", "key": {"[1]": {"experiment": "Lipophilicity, log D of compound", "format": "physicochemical", "conditions": "octanol/water; call rule not given here"}, "CYP1A2": {"target": "CYP1A2 (Homo sapiens, UniProt P05177)", "experiment": "Inhibition of CYP1A2 in human liver microsomes at 3 uM", "format": "ADME"}, "CYP3A4": {"target": "CYP3A4 (Homo sapiens, UniProt P08684)", "sequence (P08684 whole entry)": "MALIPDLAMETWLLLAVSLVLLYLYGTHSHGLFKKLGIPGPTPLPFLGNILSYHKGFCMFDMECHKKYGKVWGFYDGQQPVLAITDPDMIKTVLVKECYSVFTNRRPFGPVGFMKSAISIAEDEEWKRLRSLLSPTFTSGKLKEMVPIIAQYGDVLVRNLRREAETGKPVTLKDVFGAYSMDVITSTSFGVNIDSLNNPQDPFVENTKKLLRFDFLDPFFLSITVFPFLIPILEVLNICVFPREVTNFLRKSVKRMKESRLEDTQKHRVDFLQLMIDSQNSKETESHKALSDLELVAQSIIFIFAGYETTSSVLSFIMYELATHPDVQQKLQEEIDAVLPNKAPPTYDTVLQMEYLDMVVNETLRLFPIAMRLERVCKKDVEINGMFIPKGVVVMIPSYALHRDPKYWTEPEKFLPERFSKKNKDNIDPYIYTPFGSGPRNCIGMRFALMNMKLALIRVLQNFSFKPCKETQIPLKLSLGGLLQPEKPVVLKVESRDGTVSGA", "experiment": "Inhibition of CYP3A4 in human liver microsomes at 3 uM", "format": "ADME"}, "[2]": {"experiment": "Solubility of compound in phosphate buffer at pH 6.7", "format": "physicochemical", "outline": "(§1)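 Solubility of crystalline material measured in phosphate-buffered saline pH 6.7, unbuffered water pH 8.1 and simulated fasted-state intestinal fluid pH 6.5, reported in μg/mL.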"}, "[3]": {"experiment": "Solubility of compound in water at pH 8.1", "format": "physicochemical", "outline": "as §1"}, "[4]": {"experiment": "Half life in Wistar Han rat at 1 mg/kg, iv administered as single dose", "format": "ADME, organism-based", "conditions": "in vivo"}, "[5]": {"experiment": "Half life in Wistar Han rat at 5 mg/kg, po administered as single dose", "format": "ADME, organism-based", "conditions": "in vivo"}, "[6]": {"experiment": "Half life in Beagle dog at 1 mg/kg, iv administered as single dose", "format": "ADME, organism-based, Canis lupus familiaris", "conditions": "in vivo"}, "[7]": {"experiment": "Half life in cynomolgus monkey at 5 mg/kg, po administered as single dose", "format": "ADME, organism-based, Macaca fascicularis", "conditions": "in vivo"}, "Rattus norvegicus [8]": {"tested_on": "Rattus norvegicus", "experiment": "Plasma clearance in Wistar Han rat at 1 mg/kg, iv administered as single dose", "format": "ADME, organism-based", "conditions": "in vivo"}, "[9]": {"experiment": "Volume of distribution at steady state in Wistar Han rat at 1 mg/kg, iv administered as single dose", "format": "ADME, organism-based", "conditions": "in vivo, read-out: Vdss", "outline": "(§2)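 Single-dose pharmacokinetic study in male animals, with iv and separate oral administration. Steady-state volume of distribution was derived from plasma concentrations after the iv dose.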"}, "[10]": {"experiment": "Volume of distribution at steady state in Beagle dog at 1 mg/kg, iv administered as single dose", "format": "ADME, organism-based, Canis lupus familiaris", "conditions": "in vivo, read-out: Vdss", "outline": "as §2"}, "[11]": {"experiment": "Volume of distribution at steady state in cynomolgus monkey at 1 mg/kg, iv administered as single dose", "format": "ADME, organism-based, Macaca fascicularis", "conditions": "in vivo, read-out: Vdss", "outline": "as §2"}, "[12]": {"experiment": "Oral bioavailability in Wistar Han rat at 5 mg/kg administered as single dose", "format": "ADME, organism-based", "conditions": "in vivo"}, "[13]": {"experiment": "Oral bioavailability in Beagle dog at 5 mg/kg administered as single dose", "format": "ADME, organism-based, Canis lupus familiaris", "conditions": "in vivo"}, "[14]": {"experiment": "Oral bioavailability in cynomolgus monkey at 5 mg/kg administered as single dose", "format": "ADME, organism-based, Macaca fascicularis", "conditions": "in vivo"}, "[15]": {"target": "MAP kinase-interacting serine/threonine-protein kinase 2 (Homo sapiens) (UniProt Q9HBH9)", "sequence (Q9HBH9 whole entry, looked up)": "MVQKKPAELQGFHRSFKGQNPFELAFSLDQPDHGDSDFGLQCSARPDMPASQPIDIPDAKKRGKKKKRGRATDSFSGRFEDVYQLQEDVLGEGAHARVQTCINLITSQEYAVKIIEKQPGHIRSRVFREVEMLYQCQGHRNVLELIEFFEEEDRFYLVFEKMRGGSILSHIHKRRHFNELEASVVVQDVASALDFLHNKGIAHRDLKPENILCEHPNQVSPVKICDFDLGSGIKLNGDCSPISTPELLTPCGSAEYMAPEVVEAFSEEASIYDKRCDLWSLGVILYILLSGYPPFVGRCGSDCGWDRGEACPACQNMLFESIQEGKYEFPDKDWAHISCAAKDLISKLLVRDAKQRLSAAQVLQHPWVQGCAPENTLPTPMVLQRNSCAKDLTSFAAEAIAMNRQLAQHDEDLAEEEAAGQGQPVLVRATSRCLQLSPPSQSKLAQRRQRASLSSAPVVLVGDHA", "experiment": "Inhibition of N-terminal-GST-tagged human full length MNK2 expressed in baculovirus at 200 nM"}, "[16]": {"target": "Leucine-rich repeat serine/threonine-protein kinase 2 (Homo sapiens) (UniProt Q5S007)", "experiment": "Inhibition of recombinant human GST-tagged LRRK2 expressed in baculovirus at 200 nM"}, "[17]": {"target": "Dual specificity protein kinase CLK4 (Homo sapiens) (UniProt Q9HAZ1)", "sequence (Q9HAZ1 whole entry, looked up)": "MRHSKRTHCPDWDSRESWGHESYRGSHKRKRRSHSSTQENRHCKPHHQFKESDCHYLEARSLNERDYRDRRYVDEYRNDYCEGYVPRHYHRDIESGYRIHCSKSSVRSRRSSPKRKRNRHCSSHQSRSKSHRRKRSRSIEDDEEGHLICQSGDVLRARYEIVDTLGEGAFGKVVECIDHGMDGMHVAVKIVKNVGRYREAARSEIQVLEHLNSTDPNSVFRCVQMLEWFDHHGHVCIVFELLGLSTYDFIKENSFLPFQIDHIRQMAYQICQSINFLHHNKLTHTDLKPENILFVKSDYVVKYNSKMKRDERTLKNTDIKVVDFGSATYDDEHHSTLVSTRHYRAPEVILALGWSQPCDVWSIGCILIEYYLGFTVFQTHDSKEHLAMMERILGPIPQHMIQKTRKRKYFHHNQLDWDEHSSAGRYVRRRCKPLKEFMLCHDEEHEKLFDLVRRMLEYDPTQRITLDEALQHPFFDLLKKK", "experiment": "Inhibition of recombinant human full length GST-tagged CLK4 expressed in baculovirus at 200 nM"}, "[18]": {"target": "T1, Interleukin-1 receptor-associated kinase 4 (Homo sapiens) (UniProt Q9NWZ3)", "T1 sequence (whole entry)": "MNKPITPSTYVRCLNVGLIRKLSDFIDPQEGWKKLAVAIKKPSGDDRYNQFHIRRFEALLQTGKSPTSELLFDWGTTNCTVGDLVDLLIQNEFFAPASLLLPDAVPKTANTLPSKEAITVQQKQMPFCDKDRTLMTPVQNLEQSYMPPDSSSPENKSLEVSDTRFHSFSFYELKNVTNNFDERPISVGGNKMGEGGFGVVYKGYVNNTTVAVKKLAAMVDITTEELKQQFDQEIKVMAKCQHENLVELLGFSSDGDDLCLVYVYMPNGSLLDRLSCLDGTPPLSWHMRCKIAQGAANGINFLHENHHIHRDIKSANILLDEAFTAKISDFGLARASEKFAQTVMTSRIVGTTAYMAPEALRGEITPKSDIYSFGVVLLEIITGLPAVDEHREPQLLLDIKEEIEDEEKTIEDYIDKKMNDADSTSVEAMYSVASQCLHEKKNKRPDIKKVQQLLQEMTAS", "experiment": "Inhibition of IRAK4 in human THP1 cell lysate at 200 nM"}, "[19]": {"target": "Interleukin-1 receptor-associated kinase 3 (Homo sapiens) (UniProt Q9Y616)", "sequence (Q9Y616 whole entry)": "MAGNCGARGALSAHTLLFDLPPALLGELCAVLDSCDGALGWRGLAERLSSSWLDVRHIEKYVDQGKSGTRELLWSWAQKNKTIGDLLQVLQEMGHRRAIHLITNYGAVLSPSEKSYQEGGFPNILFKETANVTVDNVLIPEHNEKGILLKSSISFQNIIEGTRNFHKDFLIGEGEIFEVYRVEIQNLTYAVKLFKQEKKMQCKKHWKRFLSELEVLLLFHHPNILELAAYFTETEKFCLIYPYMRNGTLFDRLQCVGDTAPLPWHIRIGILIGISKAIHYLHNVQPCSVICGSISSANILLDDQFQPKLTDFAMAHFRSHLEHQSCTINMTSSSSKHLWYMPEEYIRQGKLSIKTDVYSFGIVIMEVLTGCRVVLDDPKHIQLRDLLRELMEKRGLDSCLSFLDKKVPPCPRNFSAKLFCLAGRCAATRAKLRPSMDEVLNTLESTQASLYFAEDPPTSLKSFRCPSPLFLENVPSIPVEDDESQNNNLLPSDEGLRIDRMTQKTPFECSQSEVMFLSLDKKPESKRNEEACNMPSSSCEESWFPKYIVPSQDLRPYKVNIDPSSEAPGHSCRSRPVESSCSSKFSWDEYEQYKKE", "experiment": "Inhibition of IRAK3 in human THP1 cell lysate at 200 nM"}, "[20]": {"target": "Phosphatidylinositol 5-phosphate 4-kinase type-2 gamma (Homo sapiens) (UniProt Q8TBX8)", "sequence (Q8TBX8 whole entry)": "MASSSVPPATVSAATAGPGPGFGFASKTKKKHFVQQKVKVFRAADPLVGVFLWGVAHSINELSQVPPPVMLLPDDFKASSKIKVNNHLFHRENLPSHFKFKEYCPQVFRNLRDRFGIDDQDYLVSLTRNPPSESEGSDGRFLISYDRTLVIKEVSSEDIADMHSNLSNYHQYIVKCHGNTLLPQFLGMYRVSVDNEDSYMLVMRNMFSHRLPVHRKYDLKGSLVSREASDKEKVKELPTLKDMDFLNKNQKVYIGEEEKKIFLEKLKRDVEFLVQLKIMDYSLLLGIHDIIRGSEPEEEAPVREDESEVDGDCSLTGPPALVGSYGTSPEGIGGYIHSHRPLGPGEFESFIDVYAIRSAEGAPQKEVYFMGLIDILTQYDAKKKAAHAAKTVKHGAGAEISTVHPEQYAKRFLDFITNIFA", "experiment": "Inhibition of PIPK2C in human THP1 cell lysate at 200 nM"}, "hERG (KCNH2)": {"target": "hERG (KCNH2) (Homo sapiens, UniProt Q12809)", "sequence (Q12809 whole entry)": "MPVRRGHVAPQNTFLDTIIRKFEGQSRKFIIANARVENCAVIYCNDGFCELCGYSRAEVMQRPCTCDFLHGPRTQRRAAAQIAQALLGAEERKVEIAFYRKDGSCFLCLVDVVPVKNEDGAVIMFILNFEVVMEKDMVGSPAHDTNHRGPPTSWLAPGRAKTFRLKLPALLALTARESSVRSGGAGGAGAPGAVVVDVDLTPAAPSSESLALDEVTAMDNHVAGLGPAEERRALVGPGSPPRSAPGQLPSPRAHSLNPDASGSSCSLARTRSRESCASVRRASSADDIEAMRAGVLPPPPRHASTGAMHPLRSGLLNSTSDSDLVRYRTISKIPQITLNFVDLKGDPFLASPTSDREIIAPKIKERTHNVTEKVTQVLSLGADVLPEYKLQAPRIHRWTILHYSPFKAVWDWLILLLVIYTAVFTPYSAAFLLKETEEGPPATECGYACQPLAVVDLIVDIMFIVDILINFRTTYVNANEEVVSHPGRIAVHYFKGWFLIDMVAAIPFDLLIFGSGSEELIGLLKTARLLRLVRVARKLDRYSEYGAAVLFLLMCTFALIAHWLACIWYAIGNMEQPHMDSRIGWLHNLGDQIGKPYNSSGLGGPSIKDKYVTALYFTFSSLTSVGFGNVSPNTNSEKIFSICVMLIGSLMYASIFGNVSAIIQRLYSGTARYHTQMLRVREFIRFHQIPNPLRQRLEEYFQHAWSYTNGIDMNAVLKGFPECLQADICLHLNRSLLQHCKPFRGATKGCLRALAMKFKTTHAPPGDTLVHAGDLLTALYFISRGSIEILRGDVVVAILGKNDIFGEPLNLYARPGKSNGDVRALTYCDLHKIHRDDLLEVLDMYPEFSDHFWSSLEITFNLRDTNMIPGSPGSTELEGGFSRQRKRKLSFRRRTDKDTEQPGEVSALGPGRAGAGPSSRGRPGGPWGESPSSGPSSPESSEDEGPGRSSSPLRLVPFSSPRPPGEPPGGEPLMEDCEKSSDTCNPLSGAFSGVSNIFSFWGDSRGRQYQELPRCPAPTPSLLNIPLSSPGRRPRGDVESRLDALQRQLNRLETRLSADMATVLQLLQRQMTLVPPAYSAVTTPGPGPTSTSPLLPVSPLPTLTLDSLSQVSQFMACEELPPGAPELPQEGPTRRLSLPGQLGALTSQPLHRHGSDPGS", "experiment": "Inhibition of human ERG at 100 uM by voltage clamp assay", "outline": "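hERG current measured by voltage clamp, test compound at 100 μM; percent current inhibition.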"}, "Cytochrome P450 1A2": {"target": "Cytochrome P450 1A2 (Homo sapiens, UniProt P05177)", "experiment": "Time dependent inhibition of CYP1A2 in human liver microsomes at 100 uM", "format": "ADME", "outline": "(§3)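 Time-dependent inhibition assessed in pooled human liver microsomes with probe substrates, test compound at 100 μM.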"}, "Cytochrome P450 2C8": {"target": "Cytochrome P450 2C8 (Homo sapiens, UniProt P10632)", "experiment": "Time dependent inhibition of CYP2C8 in human liver microsomes at 100 uM", "format": "ADME", "outline": "as §3"}, "Cytochrome P450 2C9": {"target": "Cytochrome P450 2C9 (Homo sapiens, UniProt P11712)", "sequence (P11712 whole entry)": "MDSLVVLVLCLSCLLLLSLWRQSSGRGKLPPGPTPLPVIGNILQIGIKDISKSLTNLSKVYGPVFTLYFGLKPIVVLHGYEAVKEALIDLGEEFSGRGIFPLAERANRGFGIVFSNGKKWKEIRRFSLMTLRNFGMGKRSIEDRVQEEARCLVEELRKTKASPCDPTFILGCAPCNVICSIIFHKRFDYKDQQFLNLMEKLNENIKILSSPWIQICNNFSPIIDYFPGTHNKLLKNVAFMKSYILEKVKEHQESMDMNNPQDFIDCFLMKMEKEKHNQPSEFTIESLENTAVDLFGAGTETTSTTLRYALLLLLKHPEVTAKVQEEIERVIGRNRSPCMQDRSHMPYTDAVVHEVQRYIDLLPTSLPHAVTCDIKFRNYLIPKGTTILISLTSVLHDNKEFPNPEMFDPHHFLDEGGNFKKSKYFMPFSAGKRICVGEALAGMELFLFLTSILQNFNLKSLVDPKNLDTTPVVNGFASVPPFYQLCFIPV", "experiment": "Time dependent inhibition of CYP2C9 in human liver microsomes at 100 uM", "format": "ADME", "outline": "as §3"}, "Cytochrome P450 2C19": {"target": "Cytochrome P450 2C19 (Homo sapiens, UniProt P33261)", "sequence (P33261 whole entry)": "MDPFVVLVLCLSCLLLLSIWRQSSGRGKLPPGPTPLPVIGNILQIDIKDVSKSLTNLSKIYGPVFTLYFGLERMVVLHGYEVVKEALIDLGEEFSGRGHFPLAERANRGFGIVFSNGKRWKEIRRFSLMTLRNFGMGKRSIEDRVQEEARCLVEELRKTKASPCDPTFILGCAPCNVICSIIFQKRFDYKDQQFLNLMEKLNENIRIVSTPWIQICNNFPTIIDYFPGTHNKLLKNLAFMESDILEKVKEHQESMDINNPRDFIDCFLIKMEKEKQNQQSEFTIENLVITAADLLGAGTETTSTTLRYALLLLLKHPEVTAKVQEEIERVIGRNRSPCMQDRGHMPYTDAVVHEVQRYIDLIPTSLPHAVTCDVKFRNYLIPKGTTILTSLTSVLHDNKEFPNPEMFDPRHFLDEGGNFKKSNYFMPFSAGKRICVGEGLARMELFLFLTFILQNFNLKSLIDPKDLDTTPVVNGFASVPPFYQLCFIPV", "experiment": "Time dependent inhibition of CYP2C19 in human liver microsomes at 100 uM", "format": "ADME", "outline": "as §3"}, "Rattus norvegicus [21]": {"tested_on": "Rattus norvegicus", "experiment": "Inhibition of LPS induced TNFalpha secretion in Sprague-Dawley rat assessed as decrease in TNFalpha level in serum at 0.3 mg/kg, po pretreated for 1 hr followed by LPS challenge measured after 1.5 hrs relative to control", "format": "functional", "outline": "(§4)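 Male Sprague-Dawley rats, 6-8 weeks old, n = 6-9 per group. Test article was given orally at 0.3, 1, 3 or 30 mg/kg as a solution or suspension in 0.5% methylcellulose and 2% Tween 80 in water; controls received vehicle alone. Ultrapure LPS (0.01 mg/kg) was given iv 1 h later. Blood was drawn 1.5 h after challenge, and serum TNF was measured by MSD.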"}, "Rattus norvegicus [22]": {"tested_on": "Rattus norvegicus", "experiment": "Inhibition of LPS induced TNFalpha secretion in Sprague-Dawley rat assessed as decrease in TNFalpha level in serum at 30 mg/kg, po pretreated for 1 hr followed by LPS challenge measured after 1.5 hrs relative to control", "format": "functional", "outline": "as §4"}, "Plasma [23]": {"tested_on": "Plasma", "experiment": "Free plasma concentration in Sprague-Dawley rat LPS model at 1 mg/kg, po after 2.5 hrs", "format": "ADME, organism-based", "conditions": "in vivo", "outline": "(§5)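 Male Sprague−Dawley rats, 6−8 weeks old, n = 6−9 per group. Dosed orally at 0.3, 1, 3 or 30 mg/kg in 0.5% methylcellulose/2% Tween 80 in water. Ultrapure LPS 0.01 mg/kg iv given 1 h after dosing. Plasma exposure taken 2.5 h after oral dosing and reported as free concentration using fraction unbound in rat plasma.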"}, "Plasma [24]": {"tested_on": "Plasma", "experiment": "Free plasma concentration in Sprague-Dawley rat LPS model at 30 mg/kg, po after 2.5 hrs", "format": "ADME, organism-based", "conditions": "in vivo", "outline": "as §5"}, "[25]": {"target": "Vascular endothelial growth factor receptor 2 (Homo sapiens, UniProt P35968)", "experiment": "Inhibition of human recombinant VEGFR2 using CAGAGAIETDKEYYTVKD as substrate after 60 mins by Lance method"}}, "note": "pIC50: −log10 of the molar value."}
{"smiles": "CC[C@@H]1[C@H](F)C(=O)N[C@@H]1COc1nccc2cc(C(N)=O)c(OC)cc12", "note": "[ZIMLOVISERTIB]", "values": [{"measurement": "logD", "setting": "[1]", "value": 2}, {"measurement": "inhibition at 3 µM", "setting": "CYP1A2", "value": "< 5", "unit": "%"}, {"measurement": "inhibition at 3 µM", "setting": "CYP3A4", "value": "< 5", "unit": "%"}, {"measurement": "solubility", "setting": "[2]", "value": 57, "unit": "µg/mL"}, {"measurement": "solubility", "setting": "[3]", "value": 65, "unit": "µg/mL"}, {"measurement": "half-life", "setting": "[4]", "value": 0.6, "unit": "h"}, {"measurement": "half-life", "setting": "[5]", "value": "1.4 to 2.1", "unit": "h"}, {"measurement": "half-life", "setting": "[6]", "value": 1.1, "unit": "h"}, {"measurement": "half-life", "setting": "[7]", "value": 6.2, "unit": "h"}, {"measurement": "clearance", "setting": "Rattus norvegicus [8]", "value": 56, "unit": "mL/min/kg"}, {"measurement": "Vd", "setting": "[9]", "value": 1.8, "unit": "L/kg"}, {"measurement": "Vd", "setting": "[10]", "value": 0.77, "unit": "L/kg"}, {"measurement": "Vd", "setting": "[11]", "value": 0.95, "unit": "L/kg"}, {"measurement": "bioavailability", "setting": "[12]", "value": "34 to 50", "unit": "%"}, {"measurement": "bioavailability", "setting": "[13]", "value": 41, "unit": "%"}, {"measurement": "bioavailability", "setting": "[14]", "value": 6.9, "unit": "%"}, {"measurement": "inhibition", "setting": "[15]", "value": "> 70", "unit": "%"}, {"measurement": "inhibition", "setting": "[16]", "value": "> 70", "unit": "%"}, {"measurement": "inhibition", "setting": "[17]", "value": "> 70", "unit": "%"}, {"measurement": "inhibition", "setting": "[18]", "value": "> 50", "unit": "%"}, {"measurement": "inhibition", "setting": "[19]", "value": "> 50", "unit": "%"}, {"measurement": "inhibition", "setting": "[20]", "value": "> 50", "unit": "%"}, {"measurement": "inhibition at 100 µM", "setting": "hERG (KCNH2)", "value": 25, "unit": "%"}, {"measurement": "TDI", "setting": "Cytochrome P450 1A2", "value": "Not Active"}, {"measurement": "TDI", "setting": "Cytochrome P450 2C8", "value": "Not Active"}, {"measurement": "TDI", "setting": "Cytochrome P450 2C9", "value": "Not Active"}, {"measurement": "TDI", "setting": "Cytochrome P450 2C19", "value": "Not Active"}, {"measurement": "inhibition in vivo at 0.3 mg/kg", "setting": "Rattus norvegicus [21]", "value": 12, "unit": "%"}, {"measurement": "inhibition in vivo at 30 mg/kg", "setting": "Rattus norvegicus [22]", "value": 87, "unit": "%"}, {"measurement": "Cp(f)", "setting": "Plasma [23]", "value": 7.7, "unit": "nM"}, {"measurement": "Cp(f)", "setting": "Plasma [24]", "value": 150, "unit": "nM"}, {"measurement": "pIC50", "setting": "[25]", "value": 5.27}]}
